What all share (format): functional, cell-based
Test [1] has as its system P388. Nature of the test: Optimal dose administered as a single dose by intraperitoneal inoculation of 10 X E6 murine leukemia P388 cell lines. The conditions noted are these: Mus musculus. The procedure, abridged: (§1)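 Mice inoculated intraperitoneally with 10⁶ P388 leukemia cells. Single drug dose on day 1 in 0.1 or 0.2 mL of 30% v/v ethanol/water. Optimal dose given in mg/kg. ILS is the percentage increase in lifespan at the optimal dose, with values above 20% taken as significant.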

Another test has as its system CHO-AA8. Nature of the test: Compound was evaluated for in vitro cytotoxicities against Chinese hamster ovary derived AA8 cell lines. The conditions noted are these: Cricetulus griseus. The procedure, abridged:
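AA8 cells kept in exponential growth in Alpha MEM with 10% fetal calf serum. Log-phase cultures in 96-well plates, drug exposure 18 h, ended by three washes with fresh medium, then 72 h further growth. Cell density read by methylene blue staining. IC50 is the nominal concentration reducing cell density to 50% of control, with eight controls per plate.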

Another test has as its system UV4. Nature of the test: Hypersensitivity factor obtained from in vitro cytotoxicities against Chinese hamster ovary derived AA8 / UV4 cell lines. The conditions noted are these: Cricetulus griseus. The procedure, abridged:
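HF = IC50(AA8)/IC50(UV4). Both lines kept in Alpha MEM with 10% fetal calf serum and exposed to drug for 18 h, then washed three times and grown 72 h more. Density read by methylene blue. Each IC50 is the nominal concentration giving 50% of control density, with eight controls per plate.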

Test [2] deals with P388. The test can be described thus: Percentage increase in lifespan of drug-related tumor bearing animals when heated at the optimal dose and tested in murine leukemia P388 cell lines. The conditions noted are these: Mus musculus. The procedure, abridged: as §1
Test [3] has as its system P388. The test can be described thus: In vitro cytotoxicity against murine leukemia P388 cell line. The conditions noted are these: Mus musculus. The procedure, abridged:
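P388 cells kept in exponential growth in RPMI 1640 with 10% fetal calf serum. Log-phase cultures in 96-well plates with drug present throughout 72 h growth. Final density read by a modified MTT method. IC50 is the nominal concentration reducing cell density to 50% of control, with eight controls per plate.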

Consider five molecules from ChEMBL document CHEMBL1125727 (J Med Chem, 1991).

What is called IC50 is the concentration at which inhibition is half-maximal. The low end stands for greater potency, the high end for weaker potency. In general, ILS refers to the gain in survival time of treated over control animals, in per cent. Read a high ILS as much gain in survival. Molecule `CCN(CCCl)c1ccc(CCCNC(=O)c2ccc(NCCCc3ccc(N(CC)CCCl)cc3)c3cc4ccccc4nc23)cc1` showed an OD in the test with P388 [1] of 45 mg/kg. Moreover, the half-maximal inhibitory concentration (IC50) stood at 1.5 µM with CHO-AA8 and 0.29 µM in the test with P388 [3]. In the test with UV4, the HF is 5.4. The molecule further returned an increase in lifespan (ILS) in the test on P388 [2] of 25%.
`CCN(CCCl)c1ccc(SCCNC(=O)c2ccc(NCCSc3ccc(N(CC)CCCl)cc3)c3cc4ccccc4nc23)cc1`: the IC50 in the test on CHO-AA8 was found to be 9.4 µM; in the test on P388 [3] it was 0.55 µM. Besides, in the test with UV4, the HF came out at 7.4.
On to `CN(C)CCNC(=O)c1ccc(NCCCc2ccc(N(CCCl)CCCl)cc2)c2cc3ccccc3nc12`, for which, in the test with P388 [1], the OD is 13.3 mg/kg. Also, the concentration for half-maximal inhibition (IC50) with CHO-AA8 was found to be 0.21 µM; in the test on P388 [3], 0.06 µM. The molecule also came in with an HF in the test with UV4 of 19.
Molecule `COc1cc(NS(C)(=O)=O)ccc1Nc1ccc(C(=O)NCCCc2ccc(N(CCCl)CCCl)cc2)c2nc3ccccc3cc12` displayed an OD with P388 [1] of 65 mg/kg. Further, the IC50 with CHO-AA8 was over 4000 µM; in the test with P388 [3], 0.18 µM. Further, the HF with UV4 is over 50. In the test with P388 [2], this molecule gave an ILS of 26%.
`O=C(O)CCCc1ccc(N(CCCl)CCCl)cc1` [CHLORAMBUCIL] came in with an OD with P388 [1] of 225 mg/kg. The molecule further displayed an HF with UV4 of 58. The molecule also showed an increase in life span (ILS) in the test on P388 [2] of 37%.
